Laboratory results published in ChEMBL document CHEMBL4118063, “Design, synthesis and evaluation of aromatic heterocyclic derivatives as potent antifungal agents” (Eur J Med Chem, 2017).
In brackets after ≈: the same amount, converted by molar mass.

Experiments:
Format in all cases: functional
Candida albicans [1] = experiment: Antifungal activity against Candida albicans CPCC 400523 by broth microdilution method
Method in brief: (§1)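 Serial twofold-style dilution in growth medium per NCCLS broth microdilution guidelines. Compounds dissolved in DMSO before dilution. Fluconazole and itraconazole served as positive controls. MIC was read as the lowest concentration that prevents visible fungal growth.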

Candida albicans [2] = experiment: Antifungal activity against Candida albicans ATCC SC5314 by broth microdilution method; method in brief: as §1
Cryptococcus neoformans = experiment: Antifungal activity against Cryptococcus neoformans cgmcc 2.3161 by broth microdilution method; method in brief: as §1
Candida tropicalis = experiment: Antifungal activity against Candida tropicalis cgmcc 2.3739 by broth microdilution method; method in brief: as §1
Aspergillus fumigatus = experiment: Antifungal activity against Aspergillus fumigatus GIM 3.524 by broth microdilution method; method in brief: as §1

| Compound | MIC (Candida albicans [1]) [µg/mL] | MIC (Candida albicans [2]) [µg/mL] | MIC (Cryptococcus neoformans) [µg/mL] | MIC (Candida tropicalis) [µg/mL] | MIC (Aspergillus fumigatus) [µg/mL] |
| --- | --- | --- | --- | --- | --- |
| CC(C)COC(=O)[C@H](Cn1ccnc1)NC(=O)c1ccc(-c2ccccc2)o1 | > 16 | > 16 | > 16 | 4 (≈ 10.5 µM) | > 16 |
| CCC(C)n1ncn(-c2ccc(N3CCN(c4ccc(OCC5COC(Cn6cncn6)(c6ccc(Cl)cc6Cl)O5)cc4)CC3)cc2)c1=O (stereo not given) [ITRACONAZOLE] | 0.125 (≈ 0.177 µM) | 0.0312 (≈ 0.0443 µM) | 1 (≈ 1.42 µM) | 0.0312 (≈ 0.0443 µM) | 1 (≈ 1.42 µM) |
| CC(C)OC(=O)[C@H](Cn1ccnc1)NC(=O)c1ccc(-c2ccccc2)o1 | > 16 | > 16 | > 16 | 8 (≈ 21.8 µM) | > 16 |
| CC(C)COC(=O)[C@H](Cn1ccnc1)NC(=O)c1csc(-c2ccccc2)n1 | > 16 | > 16 | > 16 | > 16 | > 16 |
| CC(C)OC(=O)[C@H](Cn1ccnc1)NC(=O)c1cc(-c2ccccc2)on1 | 0.5 (≈ 1.36 µM) | 0.25 (≈ 0.679 µM) | 0.5 (≈ 1.36 µM) | 0.0625 (≈ 0.17 µM) | 4 (≈ 10.9 µM) |
| CC(C)COC(=O)[C@H](Cn1ccnc1)NC(=O)c1cc(-c2ccc(Br)cc2)on1 | 0.125 (≈ 0.271 µM) | 0.0312 (≈ 0.0677 µM) | 2 (≈ 4.34 µM) | 0.0312 (≈ 0.0677 µM) | > 16 |
| Cc1cc(C(=O)N[C@@H](Cn2ccnc2)C(=O)OC(C)C)nn1-c1ccccc1 | > 16 | > 16 | > 16 | 4 (≈ 10.5 µM) | > 16 |
| CC(C)COC(=O)[C@H](Cn1ccnc1)NC(=O)c1cc(-c2ccccc2)on1 | 1 (≈ 2.61 µM) | 0.0625 (≈ 0.163 µM) | 0.25 (≈ 0.654 µM) | 0.0312 (≈ 0.0817 µM) | 4 (≈ 10.5 µM) |
| CC(C)OC(=O)[C@H](Cn1ccnc1)NC(=O)c1cc(-c2ccc(F)cc2)on1 | 2 (≈ 5.18 µM) | 1 (≈ 2.59 µM) | 2 (≈ 5.18 µM) | 0.0312 (≈ 0.0809 µM) | 8 (≈ 20.7 µM) |

The remaining molecules from weak to strong by MIC (Candida albicans [1]), led by results:

| MIC (Candida albicans [1]) [µg/mL] | MIC (Candida albicans [2]) [µg/mL] | MIC (Cryptococcus neoformans) [µg/mL] | MIC (Candida tropicalis) [µg/mL] | MIC (Aspergillus fumigatus) [µg/mL] | Compound |
| --- | --- | --- | --- | --- | --- |
| 2 (≈ 5.02 µM) | 2 (≈ 5.02 µM) | 16 (≈ 40.2 µM) | 0.25 (≈ 0.627 µM) | > 16 | Cc1nc(-c2ccccc2)sc1C(=O)N[C@@H](Cn1ccnc1)C(=O)OC(C)C |
| 2 (≈ 4.99 µM) | 0.5 (≈ 1.25 µM) | 0.5 (≈ 1.25 µM) | 0.0312 (≈ 0.078 µM) | 8 (≈ 20 µM) | CC(C)COC(=O)[C@H](Cn1ccnc1)NC(=O)c1cc(-c2ccc(F)cc2)on1 |
| 0.5 (≈ 1.31 µM) | 0.25 (≈ 0.654 µM) | 2 (≈ 5.23 µM) | 0.0312 (≈ 0.0817 µM) | 8 (≈ 20.9 µM) | Cc1ccc(-c2cc(C(=O)N[C@@H](Cn3ccnc3)C(=O)OC(C)C)no2)cc1 |
| 0.5 (≈ 1.26 µM) | 0.125 (≈ 0.315 µM) | 0.5 (≈ 1.26 µM) | 0.0312 (≈ 0.0788 µM) | 8 (≈ 20.2 µM) | Cc1ccc(-c2cc(C(=O)N[C@@H](Cn3ccnc3)C(=O)OCC(C)C)no2)cc1 |
| 0.5 (≈ 1.27 µM) | 0.25 (≈ 0.635 µM) | 2 (≈ 5.08 µM) | 0.125 (≈ 0.318 µM) | > 16 | CC(C)COC(=O)[C@H](Cn1ccnc1)NC(=O)c1cnc(-c2ccccc2)nc1 |
